Laboratory results published in ChEMBL document CHEMBL1140313, “Potent inhibitors of subgenomic hepatitis C virus RNA replication through optimization of indole-N-acetamide allosteric inhibitors of the viral NS5B polymerase” (J Med Chem, 2005).
pEC50, pIC50: −log10 of the molar value.

Key:
[1] = biological target: RNA-directed RNA polymerase (Hepacivirus hominis, UniProt O39930); test: Inhibitory activity against hepatitis C virus NS5B polymerase enzyme; Range=6-9 nM
In short: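 Purified ΔC55 NS5B polymerase assayed with heterogenic template RNA. IC50 values come from a single experiment or are arithmetic means of multiple experiments, as footnoted; some were measured in duplicate.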

[2] = Plasma half life following 3 mg/kg iv administration in rat; assay type: ADME, organism-based; parameters: dose 3 mg/kg, route intravenous
In short: (§1)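 Sprague-Dawley rats and male beagle dogs, dosed as trifluoroacetate salts (mg/kg; n = 3, some n = 2). Rat vehicle: iv 20% DMSO/[…] with po PEG-400, or iv 20% DMSO/80% saline with po 50% PEG-400/50% H2O. Dog vehicle: iv 20% DMSO/40% PEG-400/40% H2O, po PEG-400. Plasma levels measured by HPLC–MS/MS; noncompartmental analysis; terminal half-life from iv.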

[3] = Plasma clearance in rat; assay type: ADME, organism-based; settings: read-out: Clp; in short: as §1
[4] = tested on: Huh-7; test: Effective concentration required to inhibit replication of subgenomic HCV RNA in HUH-7 cells in the presence of 50% normal human serum; assay type: functional, cell-based
In short: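 Subgenomic HCV replicon in HUH-7 cells run under high-serum conditions with 50% normal human serum in place of 10% fetal calf serum. EC50 values are the arithmetic mean ± half-range or standard error of at least two independent determinations.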

[5] = Plasma half life following 1 mg/kg iv administration in dog; assay type: ADME, organism-based, Canis lupus familiaris; parameters: dose 1 mg/kg, route intravenous; in short: as §1
[6] = Oral bioavailability in rat (dose 3 mg/kg); assay type: ADME, organism-based; settings: in vivo; in short: as §1
[7] = Oral bioavailability in dog at a dose of 2 mg/kg; assay type: ADME, organism-based, Canis lupus familiaris; settings: in vivo; in short: as §1
[8] = Plasma clearance in dod; assay type: ADME, organism-based, Canis lupus familiaris; settings: dog, read-out: Clp; in short: as §1
[9] = Plasma clearance after intravenous administration of 1 mg/kg in dog; assay type: ADME, organism-based, Canis lupus familiaris; parameters: dose 1 mg/kg, route intravenous; settings: read-out: Clp; in short: as §1
[10] = tested on: Huh-7; test: Effective concentration required to inhibit replication of subgenomic HCV RNA in HUH-7 cells in the presence of 10% fetal calf serum; assay type: functional, cell-based; settings: Homo sapiens
In short: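 Subgenomic HCV replicon in HUH-7 cells, run in medium with 10% fetal calf serum (a modification of Bartenschlager's method). EC50 was determined only for compounds giving >50% inhibition in an initial screen at a fixed 5 μM. Values are the arithmetic mean ± half-range or standard error of at least two independent determinations, or from a single experiment where noted.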

Sequence of RNA-directed RNA polymerase (O39930 whole entry): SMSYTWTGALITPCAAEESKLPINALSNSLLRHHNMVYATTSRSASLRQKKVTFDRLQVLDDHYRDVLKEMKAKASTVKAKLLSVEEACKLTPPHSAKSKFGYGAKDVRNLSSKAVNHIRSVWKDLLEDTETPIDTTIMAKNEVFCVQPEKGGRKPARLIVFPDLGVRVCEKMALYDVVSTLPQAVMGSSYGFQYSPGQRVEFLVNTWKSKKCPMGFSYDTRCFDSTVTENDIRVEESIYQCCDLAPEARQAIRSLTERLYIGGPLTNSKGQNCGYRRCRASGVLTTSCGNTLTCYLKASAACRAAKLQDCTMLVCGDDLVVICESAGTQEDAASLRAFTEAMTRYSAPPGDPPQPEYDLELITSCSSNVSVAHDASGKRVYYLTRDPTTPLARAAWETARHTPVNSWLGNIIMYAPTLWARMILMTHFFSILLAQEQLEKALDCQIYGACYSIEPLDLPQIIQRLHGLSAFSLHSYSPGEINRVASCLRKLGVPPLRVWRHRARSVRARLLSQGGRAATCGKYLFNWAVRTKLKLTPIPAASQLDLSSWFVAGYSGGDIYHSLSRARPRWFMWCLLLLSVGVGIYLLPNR

What does the source list for `CCN(CC)C1CCN(C(=O)Cn2c(-c3ccc(Cl)cc3)c(C3CCCCC3)c3ccc(C(=O)O)cc32)CC1`?
pIC50 [1]: 8.05; half-life [2]: 3.1 h; clearance [3]: 44 mL/min/kg; pEC50 [4]: 6.34; half-life [5]: 5 h; bioavailability [6]: 10%; bioavailability [7]: 51%; clearance [8]: 9 mL/min/kg; clearance [9]: 9 mL/min/kg; pEC50 [10]: 6.90
